RGS4 act: potentiators or activators of RGS4. 310,000 tested, 0.92% active. B-score at 10 µM. HEK293 M3R/inducible RGS4, carbachol calcium flux Fluo4; hits give low values;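 active = B-score of the integrated calcium signal more than 4 SD below the library mean, with starting fluorescence not abnormally high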;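 note: negative B-score means reduced calcium response which marks RGS4 activation or potentiation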
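Assay system: Inducible-RGS4 HEK293 cells carrying M3 receptor | Schedule: Compound preincubation 20 min at room temperature before agonist | Signal: Kinetic calcium fluorescence imaging with Fluo4-AM dye, 2 µM | Read-out basis: B score from integrated fluorescence ratio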
RGS4 inh: inhibitors of human RGS4; HEK293 M3R/RGS4 inducible, Fluo-4 calcium flux; hits give high values; triggered by carbachol at its EC20; B-score at 10 µM; 310,000 tested, 0.45% active;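 active = B-score, a plate-corrected calcium signal, over three deviations above library mean, with baseline fluorescence within five deviations of library mean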;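 note: RGS4 expression induced by doxycycline in cells with stable M3 receptor; B-score is computed from the integrated fluorescence ratio over baseline after carbachol; higher B-score means a larger calcium signal and so more RGS4 inhibition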
Target sequence (P49798 whole entry, looked up): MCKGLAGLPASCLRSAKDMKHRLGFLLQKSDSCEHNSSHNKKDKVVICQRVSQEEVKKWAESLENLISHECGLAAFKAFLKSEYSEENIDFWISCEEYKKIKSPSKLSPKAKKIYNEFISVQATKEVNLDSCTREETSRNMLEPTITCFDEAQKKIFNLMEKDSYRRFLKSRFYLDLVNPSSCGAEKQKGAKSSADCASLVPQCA
MrgX1 agonist: human MrgX1 receptor agonism, primary screen | Q96LB2 | MrgX1-HEK293 cells, Fluo-4 calcium fluorescence, agonist mode; hits give high values | B-score at 10 µM | 310,000 tested, 0.44% active;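 active = calcium response B-score plate-corrected fluorescence ratio at least 3 library SD, with starting fluorescence B-score inside 5 SD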
Target sequence (Q96LB2 whole entry, looked up): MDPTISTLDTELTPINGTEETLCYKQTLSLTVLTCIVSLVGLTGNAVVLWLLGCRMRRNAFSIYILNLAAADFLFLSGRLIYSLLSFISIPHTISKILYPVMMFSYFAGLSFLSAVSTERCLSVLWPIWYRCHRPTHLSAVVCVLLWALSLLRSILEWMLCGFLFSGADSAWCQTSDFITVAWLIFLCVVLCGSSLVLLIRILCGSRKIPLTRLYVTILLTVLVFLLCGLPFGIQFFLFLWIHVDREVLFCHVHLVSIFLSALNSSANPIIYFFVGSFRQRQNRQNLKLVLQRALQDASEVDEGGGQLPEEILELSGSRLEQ
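Material: MrgX1-expressing HEK293 cells / Dosing: compound as first of three additions / Incubation: overnight seeding, then 1 h dark dye loading / Signal: Fluo-4 NW calcium fluorescence / Evaluation: B-scored fluorescence response ratio / Benchmarks: positive and negative control wells on each plate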
MrgX1 PAM: allosterically activates human MrgX1 receptor signaling; B-score at 10 µM; MrgX1-HEK293, Fluo-4 calcium flux, FDSS; hits give high values; 310,000 tested, 0.63% active; Q96LB2; AID 588675;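 active = plate-corrected calcium response at least 3 library SD above typical, normal starting fluorescence, not activating the receptor alone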;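 note: compound read alongside a low EC10 to EC30 dose of BAM8-22 agonist; peak minus trough fluorescence over baseline measured at the second addition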
MrgX1 antagonist: human MrgX1 receptor antagonism, primary screen | MRGX1-HEK293 calcium flux, Fluo-4, BAM8-22 antagonism; hits give low values | B-score at 10 µM | 310,000 tested, 1.3% active;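 active = calcium-response B-score plate-corrected more than 3 library SD below zero, starting fluorescence within 5 deviations, no agonist response on first addition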;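 note: peak minus trough fluorescence over baseline after final BAM8-22 challenge near maximal dose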
A number is an active result; n = inactive; x = not tested or not shown. The list is not random: actives were taken first. Their share in the collection is about 3.5%.

SMILES	RGS4 act	RGS4 inh	MrgX1 agonist	MrgX1 PAM	MrgX1 antagonist
O=C(c1ccc(Cl)cc1)C1CCCN(Cc2ccc(Oc3ncccn3)cc2)C1 (centres undefined)	n	n	n	n	n
CCn1nc(C(=O)Nc2ccccc2N2CCCC2)c2ccccc2c1=O	-8.7	n	n	12	n
CCc1ccccc1NC(=O)CSc1nnc(Cn2nnc3ccccc32)n1C	-7.5	n	n	n	n
Cc1c(NC(=O)Nc2ccc(Cl)cc2)c(=O)n(-c2ccccc2)n1C	n	n	n	n	-5.95
O=c1c2cc(Cl)cc(Cl)c2nc2n1CCC2	n	n	n	n	n
Cc1c(Br)c([N+](=O)[O-])nn1CC(=O)NCc1ccccc1	n	n	n	n	n
COC(=O)[C@H](Cc1ccccc1)NC(=O)NCc1ccc(C)cc1	n	n	n	n	n
O=C(NCc1ccc2c(c1)OCO2)c1ccc(S(=O)(=O)N2CCCCC2)cc1	n	n	n	n	n
O=C(COC(=O)c1ccc(O)cc1)NCc1ccc2c(c1)OCO2	n	n	n	n	n
O=C(Nc1ccc(-c2nc3ccccc3s2)cc1)c1cc(-n2cnnc2)ccc1Cl	n	n	n	n	n
CCOc1cc(N(CC)CC)ccc1/C=C(/C#N)c1nc2ccccc2[nH]1	n	n	79	n	n
COC(=O)c1ccc2[nH]c3c(c2c1)CC(C)CC3 (centres undefined)	n	n	n	n	n
CC1(C)CC2CC(C)(CN2/C=N/c2sc3c(c2C#N)CC(C)(C)NC3(C)C)C1 (centres undefined)	n	n	n	n	-4.5
CNC(=O)COc1ccc(S(=O)(=O)Nc2ccc(C)cc2)cc1	n	n	n	n	n
Cn1c(-c2c(N)n(CCCc3ccccc3)c3nc4ccccc4nc23)nc2ccccc21	n	n	x	x	x
COc1ccc(CCN(C)C(=O)c2oc3ccccc3c2C)cc1OC	n	n	n	n	n
CCOC(=O)CC(NC(=O)c1cc2cccc(OC)c2oc1=O)c1ccc(OC)cc1 (centres undefined)	n	n	n	n	n
CCC(=O)Nc1cccc(C(=O)/C=C/c2ccc(F)cc2)c1	n	n	29	n	n
CC(C)CCNc1nc(N)c([N+](=O)[O-])c(NCCO)n1	n	n	n	n	n
CN(C)C(/C=C/Nc1ccc(F)cc1)=C(C#N)C#N	n	n	n	n	n
CCOC(=O)c1c(/N=C/c2ccc(OC)cc2O)sc2c1CCN(C)C2	n	n	n	n	-4.8
O=C(Nc1ccc(Br)c2ccccc12)c1ccc2ccccc2c1O	-7.5	n	n	n	n
CCc1ccc(C2C(C#N)=C(N)SC(N)=C2C#N)s1	n	n	n	n	-6.07
CCCN1C(=O)c2cc(C(=O)Nc3ccccc3OC)ccc2C1Nc1ccccc1OC (centres undefined)	-7.2	n	n	n	n
N=c1n(Cc2ccccc2)c2ccccc2n1CC(O)COc1ccc(Cl)cc1Cl (centres undefined)	-9	n	x	x	x
SMILES	RGS4 act	RGS4 inh	MrgX1 agonist	MrgX1 PAM	MrgX1 antagonist
CCc1nc(SCC(=O)N2CCCCCC2)c2c(=O)n(C)c(=O)n(C)c2n1	-7.7	n	n	n	n
COC(=O)C1CCN(C(=O)COC(=O)c2oc3ccc(OC)cc3c2C)CC1	n	n	n	n	n
Cc1cccc(C(=O)OCC(=O)Nc2c(C)nn(-c3ccccc3)c2C)c1O	n	n	n	n	n
c1ccc(CCNCCOc2ccccc2)cc1	n	n	n	n	n
CC(=O)CSc1nnc(-c2ccc(S(=O)(=O)N3CCCC3)cc2)n1C	n	n	n	n	n
O=C(CCCN1C(=O)S/C(=C/C=C/c2ccccc2)C1=O)Nc1ccc(C(=O)O)cc1	n	n	n	n	n
O=C(CCCc1cccs1)NCCc1c[nH]c2ccccc12	n	n	n	n	n
CN(C)c1ccc2nc3c(=O)[nH]c(=O)nc-3n(CC(O)C(O)C(O)CO)c2c1 (centres undefined)	-7.9	n	n	n	n
COc1ccc2sc(N(CCCN(C)C)C(=O)c3ccc(S(=O)(=O)N4CCCC4)cc3)nc2c1	-7.2	n	n	n	n
COc1ccc(/C=C2/SC(=S)N(NS(=O)(=O)c3ccccc3)C2=O)cc1	n	n	31	n	n
COC(=O)c1ccccc1NC(=O)CC(=O)Nc1ccccc1C(=O)OC	n	n	n	n	n
CCc1nc(C)ccc1OCC(=O)N1CCc2c([nH]c3ccccc23)C1c1ccccn1 (centres undefined)	n	n	n	n	n
O=C1/C(=C\c2cc(Br)cc(Br)c2O)SC(=S)N1Cc1ccccc1	n	n	n	n	-6.1
CCCN(CCC)S(=O)(=O)c1ccc(C(=O)OCCN2C(=O)c3cccc4c(N5CCOCC5)ccc(c34)C2=O)cc1	-8.74	n	n	n	n
Cc1ccc(COn2c(-c3ccc(Cl)cc3Cl)nc3ncccc32)cc1	-8.7	n	n	n	n
CCC[n+]1c2ccccc2cc2ccccc21	n	n	26.5	n	n
CCC(=O)Nc1nc2ccc(NC(=O)c3cc(OC)c(OC)c(OC)c3)cc2s1	n	n	n	n	n
CCOc1ccc(NC2=C(OC)C(=O)c3ccccc3C2=O)cc1	n	n	n	7.3	n
N#CC1=C(N)Oc2c(oc(CO)cc2=O)C1c1ccsc1 (centres undefined)	n	n	n	n	n
O=C(Nc1cc(C(F)(F)F)cc(C(F)(F)F)c1)Nc1cnn(-c2ccc([N+](=O)[O-])cc2)c1C(F)(F)F	n	n	n	n	-7
CC1=C(C#N)c2nc(N)c(C#N)c(C)c2/C1=C\c1ccc(OCC(=O)O)c(Cl)c1	n	n	n	n	-5.4
Nc1n[nH]c(C(F)(F)F)c1-c1ccccc1	n	n	n	n	n
Cc1ccc2c(c1)S/C(=C/c1ccc[n+](C)c1)N2CCO	-7	n	n	n	n
Cc1cccc(C)c1NC(=O)CS(=O)CC(=O)NCC1OCCc2ccccc21 (centres undefined)	n	n	n	n	-4.76
COc1ccc(OC)c(Nc2cc(C(=O)NCCCN3CCOCC3)c3ccccc3n2)c1	n	n	n	n	-5.7
SMILES	RGS4 act	RGS4 inh	MrgX1 agonist	MrgX1 PAM	MrgX1 antagonist
CCOc1ccc(CCNC(=O)COC(=O)/C=C/c2ccccc2OC)cc1OCC	n	n	n	16	n
COc1cccc2c1OCC(C(=O)OCc1cccnc1)=C2	n	n	29	n	n
CC(=O)Nc1sc2c(c1C(c1ccccc1Cl)N1CCN(CCO)CC1)CCCC2 (centres undefined)	-7.5	n	n	n	n
C#CCN1C(=O)C(O)(CC(=O)/C=C/C=C/c2ccccc2)c2ccccc21 (centres undefined)	n	n	n	6.7	n
C=CCOc1ccccc1CNCCc1ccc(S(N)(=O)=O)cc1	n	n	n	n	n
Cc1cc(C)c(C)c(OCC(=O)O/N=C(\N)c2ccncc2)c1	n	n	n	9.8	n
CCCOc1ccc(NC(=O)Cc2ccc(S(=O)(=O)N3CCOCC3)s2)cc1OCCC	n	n	n	n	-4.7
CCCNC(=O)c1ccc(CN2CCc3ccccc3C2)cc1	-7.1	n	n	n	n
